Measurements taken from ChEMBL document CHEMBL1129379, “Heterocyclic ureas: inhibitors of acyl-CoA:cholesterol O-acyltransferase as hypocholesterolemic agents” (J Med Chem, 1996).

Assays:
O-acyltransferase = O-acyltransferase (Oryctolagus cuniculus, UniProt G1SFD9); test: (§1) Acyl coenzyme A:cholesterol acyltransferase 1 inhibition in vitro measured in rabbit intestinal microsomes; design: species or system Intestine
[1] = target: T1, Sterol O-acyltransferase 1 (Rattus norvegicus) (UniProt O70536); test: Percent change in plasma total cholesterol in an acute cholesterol-fed rat model of hypercholesterolemia, dose at 30 mg/kg; type: functional, organism-based; design: dose 30 mg/kg
T1 sequence (whole entry): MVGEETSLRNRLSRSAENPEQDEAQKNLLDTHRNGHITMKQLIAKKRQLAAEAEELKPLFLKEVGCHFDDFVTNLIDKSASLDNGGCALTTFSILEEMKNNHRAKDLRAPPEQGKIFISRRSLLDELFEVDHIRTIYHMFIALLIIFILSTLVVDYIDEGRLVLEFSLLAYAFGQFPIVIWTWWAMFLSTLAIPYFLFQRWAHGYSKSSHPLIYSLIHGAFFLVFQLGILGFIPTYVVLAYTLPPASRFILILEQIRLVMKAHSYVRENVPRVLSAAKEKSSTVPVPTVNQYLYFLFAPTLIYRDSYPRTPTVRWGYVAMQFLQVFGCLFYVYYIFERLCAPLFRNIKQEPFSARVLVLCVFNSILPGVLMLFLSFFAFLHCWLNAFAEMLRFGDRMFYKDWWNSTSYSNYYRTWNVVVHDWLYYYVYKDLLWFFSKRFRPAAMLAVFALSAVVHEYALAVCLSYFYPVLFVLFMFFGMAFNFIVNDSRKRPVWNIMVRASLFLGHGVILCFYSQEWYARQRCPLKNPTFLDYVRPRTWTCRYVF

[2] = target: T1, Sterol O-acyltransferase 1 (Rattus norvegicus); test: Percent change in plasma total cholesterol in an acute cholesterol-fed rat model of hypercholesterolemia, dose at 3 mg/kg; type: functional, organism-based; design: dose 3 mg/kg
Rattus norvegicus [3] = test: Percent change in non-HDL-C,Dose at 30 mg/kg; type: functional
How it was run: (§2)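 Chronic rat model of pre-established hypercholesterolemia: 1 week on high-cholesterol diet, then compound dosed orally once daily for 1 week. Plasma total cholesterol, HDL-C and non-HDL-C expressed as percent change versus control; p < 0.05 flagged.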

Canis familiaris [4] = test: mean blood drug concentration in dog, compound Dose at 3 mg/kg; type: ADME, organism-based, Canis lupus familiaris; design: dose 3 mg/kg; settings: in vivo
How it was run: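 Cholesterol-fed Beagle dogs dosed at 3 mg/kg. Plasma drug measured by HPLC on a C8 column, acetonitrile/water 4:1 eluent, detection at 190 nm, with a related analog as internal standard. Quantitation limit 40 ng/mL; mean of 6 animals.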

Rattus norvegicus [5] = test: Percent change in HDL-C,Dose at 3 mg/kg; type: functional; how it was run: as §2
Rattus norvegicus [6] = test: Percent change in HDL-C,Dose at 30 mg/kg; type: functional; how it was run: as §2
[7] = target: T1, Sterol O-acyltransferase 1 (Rattus norvegicus); test: (§3) Percent change in plasma TC in the chronic C-fed rat model of pre-established hypercholesterolemia. Dose at 30 mg/kg; type: functional, organism-based; design: dose 30 mg/kg; how it was run: as §2
Rattus norvegicus [8] = test: Percent change in HDL-C,Dose at 10 mg/kg; type: functional; how it was run: as §2
Rattus norvegicus [9] = test: Percent change in non-HDL-C,Dose at 10 mg/kg; type: functional; how it was run: as §2
Rattus norvegicus [10] = test: Percent change in non-HDL-C,Dose at 3 mg/kg; type: functional; how it was run: as §2
Rattus norvegicus [11] = test: Percent change in plasma TC in the chronic C-fed rat model of pre-established hypercholesterolemia. Dose at 10 mg/kg; type: functional; how it was run: as §2
Rattus norvegicus [12] = test: Percent change in plasma TC in the chronic C-fed rat model of pre-established hypercholesterolemia, dose at 3 mg/kg; type: functional; how it was run: as §2
Canis familiaris [13] = test: Percent change in plasma cholesterol in dog at 3 mg/kg; type: functional, Canis lupus familiaris
How it was run: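 Cholesterol-fed female Beagle dogs given bulk drug in capsules before meals, daily for 1 week, at 3 mg/kg po. Plasma total cholesterol compared before and after treatment as percent change; paired two-tailed t-test, n = 6.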

Rattus norvegicus [14] = test: Percent change in non-HDL-C Dose at 30 mg/kg; type: functional; how it was run: as §2
Rattus norvegicus [15] = test: Percent change in HDL-CDose at 30 mg/kg; type: functional; how it was run: as §2
Rattus norvegicus [16] = test: as §3; type: functional; how it was run: as §2
Rattus norvegicus [17] = test: Percent change in non-HDL-C,dose at 30 mg/kg; type: functional; how it was run: as §2
Rattus norvegicus [18] = test: Percent change in HDL-C,dose at 30 mg/kg; type: functional; how it was run: as §2
Rattus norvegicus [19] = test: Percent change in plasma TC in the chronic C-fed rat model of pre-established hypercholesterolemia. Dose at 3 mg/kg; type: functional; how it was run: as §2
Rattus norvegicus [20] = test: Percent change in plasma TC in the chronic C-fed rat model of pre-established hypercholesterolemia. dose at 30 mg/kg; type: functional; how it was run: as §2
Rattus norvegicus [21] = test: Percent change in non-HDL-C, dose at 30 mg/kg; type: functional; how it was run: as §2
[22] = target: T2, Acyl-CoA:cholesterol acyltransferase (Oryctolagus cuniculus) (UniProt Q95214); test: as §1; settings: Intestine, concentration not given here
T2 sequence (whole entry): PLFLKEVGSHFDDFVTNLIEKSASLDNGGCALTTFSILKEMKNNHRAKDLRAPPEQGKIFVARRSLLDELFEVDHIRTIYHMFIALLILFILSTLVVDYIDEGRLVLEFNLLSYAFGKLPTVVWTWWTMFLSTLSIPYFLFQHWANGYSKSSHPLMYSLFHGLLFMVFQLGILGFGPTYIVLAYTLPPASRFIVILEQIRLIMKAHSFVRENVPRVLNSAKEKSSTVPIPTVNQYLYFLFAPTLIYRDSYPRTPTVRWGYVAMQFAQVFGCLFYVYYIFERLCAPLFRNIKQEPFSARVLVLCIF
How it was run: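 ACAT activity in intestinal microsomes from cholesterol-fed rabbits, measured by incubation with 14C-labeled oleoyl-CoA; IC50 is the micromolar concentration giving 50% inhibition of enzyme activity.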

Rattus norvegicus [23] = test: Percent change in HDL-Cdose at 30 mg/kg; type: functional; how it was run: as §2

IC50 (O-acyltransferase)	Delta TC [1]	Delta TC [2]	SMILES	further results
57 nM	-67%	-43%	CCCCCCCCCCCCCCCCN1NN=C(NC(=O)Nc2c(C(C)C)cccc2C(C)C)N1	–
120 nM	-30%	–	CCCCCCCCCCCCn1cnc(NC(=O)Nc2c(C(C)C)cccc2C(C)C)n1	–
–	-28%	–	CCCCCCCCCCCCn1cnnc1NC(=O)Nc1c(C(C)C)cccc1C(C)C	–
9 nM	-67%	-67%	CCCCCCCCCCCCCN1NN=C(NC(=O)Nc2c(C(C)C)cccc2C(C)C)N1	Non-HDL-C (Rattus norvegicus [3]): -76%; Plasma level (Canis familiaris [4]): 76.7 ng/mL; Delta HDL-C (Rattus norvegicus [5]): 21%; Delta HDL-C (Rattus norvegicus [6]): 113%; Delta TC [7]: -66%; Delta HDL-C (Rattus norvegicus [8]): 113%; Non-HDL-C (Rattus norvegicus [9]): -73%; Non-HDL-C (Rattus norvegicus [10]): -47%; Delta TC (Rattus norvegicus [11]): -64%; Delta TC (Rattus norvegicus [12]): -52%; Delta plasma cholesterol (Canis familiaris [13]): -47%
14 nM	-62%	-35%	CCCCCCCCCCN1NN=C(NC(=O)Nc2c(C(C)C)cccc2C(C)C)N1	–
36 nM	-46%	–	CCCCCCCCCCCCCc1nnc(NC(=O)Nc2c(C(C)C)cccc2C(C)C)s1	–
150 nM	-39%	–	CCCCCCCCCc1nnc(NC(=O)Nc2c(C(C)C)cccc2C(C)C)s1	–
12 nM	-58%	-31%	CCCCCCCCCCCCN1NN=C(CNC(=O)Nc2c(C(C)C)cccc2C(C)C)N1	–
> 10000 nM	–	–	CC(C)c1cccc(C(C)C)c1NC(=O)Nc1nnn[nH]1	–
150 nM	-40%	–	CCCCCCCCCCCCN1NN=C(CNC(=O)Nc2c(OC)cc(OC)cc2OC)N1	–
9 nM	-70%	-63%	CCCCCCCCCCCN1NN=C(NC(=O)Nc2c(C(C)C)cccc2C(C)C)N1	–
150 nM	-29%	–	CCCCCCCCCCCc1csc(NC(=O)Nc2c(C(C)C)cccc2C(C)C)n1	–
120 nM	-33%	–	CCCCCCCCCCc1sc(NC(=O)Nc2c(C(C)C)cccc2C(C)C)nc1C	–
–	12%	–	CCCCCCCCCCCCCSc1n[nH]c(NC(=O)Nc2c(C(C)C)cccc2C(C)C)n1	–
63 nM	-55%	–	CCCCCCCCCCCCc1coc(NC(=O)Nc2c(C(C)C)cccc2C(C)C)n1	–
–	-19%	–	CC(C)c1cccc(C(C)C)c1NC(=O)Nc1nn[nH]n1	–
210 nM	-57%	-45%	CCCCCCCCCCCCn1nnnc1NC(=O)Nc1c(C(C)C)cccc1C(C)C	–
4700 nM	-11%	–	CCCCCCCCCCCCCS(=O)(=O)c1n[nH]c(NC(=O)Nc2c(C(C)C)cccc2C(C)C)n1	–
19 nM	-61%	-58%	CCCCCCCCCCCCc1cc(NC(=O)Nc2c(C(C)C)cccc2C(C)C)on1	Delta HDL-C (Rattus norvegicus [6]): 100%; Delta TC [7]: -56%; Non-HDL-C (Rattus norvegicus [14]): -68%
1700 nM	-6%	–	CCCCCCCCCCCCC[S+]([O-])c1n[nH]c(NC(=O)Nc2c(C(C)C)cccc2C(C)C)n1 (stereo not given)	–
32 nM	-28%	–	CC(C)c1cccc(C(C)C)c1NC(=O)Nc1nnn(CCCCCCCCCCCO)n1	–

IC50 (O-acyltransferase)	Delta TC [1]	Delta TC [2]	SMILES	further results
92 nM	-26%	–	CCCCN1NN=C(NC(=O)Nc2c(C(C)C)cccc2C(C)C)N1	–
13 nM	-62%	-51%	CCCCCCCCCCCCCc1cc(NC(=O)Nc2c(C(C)C)cccc2C(C)C)on1	Delta HDL-C (Rattus norvegicus [15]): 111%; Delta TC [7]: -53%; Non-HDL-C (Rattus norvegicus [14]): -65%
14 nM	-67%	-61%	CCCCCCCCCCCCN1NN=C(NC(=O)Nc2c(C(C)C)cccc2C(C)C)N1	Delta TC (Rattus norvegicus [16]): -69%; Non-HDL-C (Rattus norvegicus [17]): -78%; Plasma level (Canis familiaris [4]): 29.3 ng/mL; Delta HDL-C (Rattus norvegicus [5]): 20%; Delta HDL-C (Rattus norvegicus [18]): 93%; Delta HDL-C (Rattus norvegicus [8]): 87%; Non-HDL-C (Rattus norvegicus [9]): -72%; Non-HDL-C (Rattus norvegicus [10]): -47%; Delta TC (Rattus norvegicus [11]): -64%; Delta plasma cholesterol (Canis familiaris [13]): -39%; Delta TC (Rattus norvegicus [19]): -43%
73 nM	-59%	-21%	CCCCCCN1NN=C(NC(=O)Nc2c(C(C)C)cccc2C(C)C)N1	–
18 nM	-62%	-34%	CCCCCCCCCCCCCc1nnc(NC(=O)Nc2c(C(C)C)cccc2C(C)C)o1	–
66 nM	-75%	-69%	CCCCCCCCCCCCN1NN=C(NC(=O)Nc2c(OC)cc(OC)cc2OC)N1	–
14 nM	-62%	-59%	CCCCCCCCCCCCCc1cc(NC(=O)Nc2c(C(C)C)cccc2C(C)C)no1	Delta TC (Rattus norvegicus [20]): -40%; Delta HDL-C (Rattus norvegicus [18]): 33%; Non-HDL-C (Rattus norvegicus [21]): -45%
4200 nM	12%	–	CCCCCCCCCCCCc1n[nH]c(NC(=O)Nc2c(C(C)C)cccc2C(C)C)n1	–
37 nM	-53%	-28%	CC(C)c1cccc(C(C)C)c1NC(=O)Nc1nnn(CCCCCCCCCCCOC2CCCCO2)n1 (stereo not given)	–
4700 nM	-23%	–	COC(=O)CCCCCCCCCCN1NN=C(NC(=O)Nc2c(C(C)C)cccc2C(C)C)N1	–
250 nM	-36%	–	CCCCCCCCCCCCn1ncnc1NC(=O)Nc1c(C(C)C)cccc1C(C)C	–
35 nM	–	–	CCCCCCCCCCCCn1cnc(NC(=O)Nc2c(C(C)C)cccc2C(C)C)c1	–
31 nM	-65%	1%	CCCCCCCCCN1NN=C(NC(=O)Nc2c(C(C)C)cccc2C(C)C)N1	–
680 nM	-21%	–	CCCCCCCCCCCCCSc1nnc(NC(=O)Nc2c(C(C)C)cccc2C(C)C)n1C(C)=O	–
–	–	–	CCCCCCCCCCCCn1nnnc1NC(=O)Nc1c(OC)cc(OC)cc1OC	inhibition [22]: 28%
39 nM	-61%	–	CCCCCCCCCCCc1nnc(NC(=O)Nc2c(C(C)C)cccc2C(C)C)s1	–
59 nM	-67%	-24%	CCCCCCCCN1NN=C(NC(=O)Nc2c(C(C)C)cccc2C(C)C)N1	–
–	-65%	-22%	CCCCCCCCCCn1nnnc1NC(=O)Nc1c(C(C)C)cccc1C(C)C	–
63 nM	-27%	–	CC(C)=CCC/C(C)=C/Cn1nnc(NC(=O)Nc2c(C(C)C)cccc2C(C)C)n1	–
370 nM	-27%	–	CC(C)c1cccc(C(C)C)c1NC(=O)NC1=NN(Cc2ccccc2)NN1	–
29 nM	-69%	-61%	CCCCCCCCCCc1cc(NC(=O)Nc2c(C(C)C)cccc2C(C)C)on1	Delta TC (Rattus norvegicus [20]): -13%; Delta HDL-C (Rattus norvegicus [23]): -6%; Non-HDL-C (Rattus norvegicus [14]): -14%

SMILES	IC50 (O-acyltransferase)	Delta TC [1]	Delta TC [2]	further results
CCCCCCCCCCCCCCc1cc(NC(=O)Nc2c(C(C)C)cccc2C(C)C)on1	28 nM	-64%	-44%	Delta HDL-C (Rattus norvegicus [15]): 16%; Delta TC [7]: -16%; Non-HDL-C (Rattus norvegicus [14]): -18%
